Results taken from publication PMC11252475 (Acta Pharmaceutica Sinica. B, 2024).

How the values were obtained:
NaV1.5 = NaV1.5 (Homo sapiens, UniProt Q14524); assay: Cell membrane chromatography; type: binding; conditions: capacity factor k′; reflects potential cardiac toxicity; k′ < 0 labeled as 0
rats [1] = assay: Cutaneous trunci pinprick model; type: in vivo, rat; conditions: 62.3 mmol/L
Procedure, shortened: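 Male SD rats under 1%–3% isoflurane had about 6 cm × 6 cm of back shaved, swabbed with alcohol and split into four areas. Test compound (62.3 mmol/L) was given by s.c. infiltration. Pinprick scored 1 for no response and 0 for response. Duration ran from onset to expiration, expressed as mean-score MPE. Effective block was ≥50% MPE; complete block was 100% MPE.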

rats [2] = assay: Sciatic nerve block model; type: in vivo, rat; conditions: 62.3 mmol/L near sciatic nerve; for motor block duration: extensor postural thrust; for duration of effective sensory blockade: hotplate test
Procedure, shortened: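 Test compound (62.3 mmol/L) was injected near the sciatic nerve. Hind limbs were tested every 30 min until back to pre-test baseline. Sensory: paw withdrawal latency on a 55 °C hotplate, timed by stopwatch. Motor: extensor postural thrust in grams on a digital balance. Recovery was 50% of baseline.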

rats [3] = assay: CFA-induced chronic plantar inflammatory pain model; type: in vivo, rat; conditions: 62.3 mmol/L, 0.2 mL subcutaneous at swollen foot
Procedure, shortened: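 Male SD rats (6–8 weeks, 250–300 g) under 1%–3% isoflurane had CFA injected into the right foot. Test compound (62.3 mmol/L, 0.2 mL) or equal-volume saline was given s.c. at the swollen site. Electronic von Frey stimulation to the side of the foot every 10 min after onset. Anesthesia failed when the value fell to half the limb-weight-to-baseline difference or below.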

rats [4] = assay: Plantar incisional pain model; type: in vivo, rat; conditions: 0.2 mL near incision
Procedure, shortened: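 Rats with a plantar incision received test compound or saline, 0.2 mL, near the incision. Local anesthesia was assessed by von Frey stimulation of the lateral sole.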

[5] = tested on: NaV currents in rat dorsal root ganglion (DRG) neurons; assay: Whole-cell patch clamp, sodium current in DRG neurons; type: cell-based; conditions: F-11 rat/mouse fusion cell line, DRG neuron, read-out: IC50 sodium current
Procedure, shortened: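 Male rat DRG neurons (180–200 g donors) were dissociated with collagenase IV (2 mg/mL) then trypsin (10 mg/mL) for 30 min, plated on poly-L-lysine and grown in Neurobasal with FBS and B27. Whole-cell voltage clamp used 3–4 MΩ electrodes. I/V steps ran from −90 to +40 mV in 10 mV increments, 50 ms each.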

[6] = Systemic toxicity, intravenous; conditions: ICR, mouse, in vivo
[7] = Systemic toxicity, subcutaneous injection; type: in vivo, rat; conditions: Sprague-Dawley, rat, in vivo, sc
SD rats = assay: Systemic toxicity, subcutaneous injection; type: in vivo, rat; conditions: TI = LD50/ED50, s.c.
rats [8] = assay: Gingival incision pain model; type: in vivo, rat
Procedure, shortened: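 Oral pain models in rats under 1%–3% isoflurane, with test compound given as local anesthetic. Food intake and body-weight change were measured on a precision balance over 24 h. Facial grooming was video-recorded for 1 h after dosing.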

Chain of NaV1.5 (Q14524 whole entry): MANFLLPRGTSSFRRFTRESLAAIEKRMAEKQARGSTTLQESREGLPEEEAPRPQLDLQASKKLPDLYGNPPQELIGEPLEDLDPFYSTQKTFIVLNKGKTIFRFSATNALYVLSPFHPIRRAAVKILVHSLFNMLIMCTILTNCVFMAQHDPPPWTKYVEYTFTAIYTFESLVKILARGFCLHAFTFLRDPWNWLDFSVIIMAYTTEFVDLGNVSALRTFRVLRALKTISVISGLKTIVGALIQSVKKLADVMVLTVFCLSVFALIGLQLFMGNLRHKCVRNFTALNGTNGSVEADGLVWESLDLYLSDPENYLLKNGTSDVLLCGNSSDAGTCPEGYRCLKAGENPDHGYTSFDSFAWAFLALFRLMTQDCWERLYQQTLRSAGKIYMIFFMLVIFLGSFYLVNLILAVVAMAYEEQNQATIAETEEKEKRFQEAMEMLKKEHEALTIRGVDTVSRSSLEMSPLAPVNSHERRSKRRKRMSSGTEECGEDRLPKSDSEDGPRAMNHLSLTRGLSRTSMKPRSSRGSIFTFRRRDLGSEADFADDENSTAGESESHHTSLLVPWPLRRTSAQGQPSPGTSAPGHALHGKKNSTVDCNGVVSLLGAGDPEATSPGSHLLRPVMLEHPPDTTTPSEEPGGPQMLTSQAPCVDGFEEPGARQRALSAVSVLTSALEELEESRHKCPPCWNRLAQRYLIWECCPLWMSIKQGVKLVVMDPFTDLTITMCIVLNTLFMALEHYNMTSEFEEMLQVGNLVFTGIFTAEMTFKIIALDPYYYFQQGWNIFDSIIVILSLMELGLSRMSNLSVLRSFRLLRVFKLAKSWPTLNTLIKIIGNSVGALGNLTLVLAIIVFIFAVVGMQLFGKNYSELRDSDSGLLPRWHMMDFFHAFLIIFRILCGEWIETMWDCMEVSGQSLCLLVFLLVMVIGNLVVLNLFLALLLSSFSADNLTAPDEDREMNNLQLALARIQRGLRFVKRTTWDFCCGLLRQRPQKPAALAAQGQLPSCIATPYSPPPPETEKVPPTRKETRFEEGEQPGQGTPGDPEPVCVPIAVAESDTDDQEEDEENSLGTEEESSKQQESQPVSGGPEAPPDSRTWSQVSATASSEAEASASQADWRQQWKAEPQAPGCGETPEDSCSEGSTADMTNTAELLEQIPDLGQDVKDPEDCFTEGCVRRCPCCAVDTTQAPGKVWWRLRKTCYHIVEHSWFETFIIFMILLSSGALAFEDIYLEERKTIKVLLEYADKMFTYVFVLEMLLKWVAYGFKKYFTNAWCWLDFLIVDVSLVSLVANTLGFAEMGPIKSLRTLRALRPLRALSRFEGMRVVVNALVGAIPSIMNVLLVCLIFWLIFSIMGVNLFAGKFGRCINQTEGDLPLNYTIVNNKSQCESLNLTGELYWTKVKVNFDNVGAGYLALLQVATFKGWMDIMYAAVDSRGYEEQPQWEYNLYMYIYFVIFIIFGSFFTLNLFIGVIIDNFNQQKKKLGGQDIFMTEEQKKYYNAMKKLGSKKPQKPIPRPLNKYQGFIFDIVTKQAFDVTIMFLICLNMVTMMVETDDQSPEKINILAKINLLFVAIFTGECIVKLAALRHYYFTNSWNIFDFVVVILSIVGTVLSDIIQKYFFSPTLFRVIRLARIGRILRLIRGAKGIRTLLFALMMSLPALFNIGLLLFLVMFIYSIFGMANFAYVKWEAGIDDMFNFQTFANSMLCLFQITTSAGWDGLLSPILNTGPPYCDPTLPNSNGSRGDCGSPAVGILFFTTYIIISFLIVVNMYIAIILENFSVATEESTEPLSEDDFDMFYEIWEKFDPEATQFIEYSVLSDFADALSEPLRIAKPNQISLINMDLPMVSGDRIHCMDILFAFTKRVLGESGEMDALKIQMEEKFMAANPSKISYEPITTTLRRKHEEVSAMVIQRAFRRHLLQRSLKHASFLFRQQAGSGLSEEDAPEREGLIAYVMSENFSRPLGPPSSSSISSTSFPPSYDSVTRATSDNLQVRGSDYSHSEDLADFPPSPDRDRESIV

SMILES	k′ NaV1.5 (NaV1.5)	further results
COC(=O)c1scc(C)c1NC(=O)C(C)N1CCCCC1 (stereo not shown) [AT-3, Methyl 4-methyl-3-(2-(piperidin-1-yl)propanamido)thiophene-2-carboxylate]	1.1	
CCCNC(C)C(=O)Nc1c(C)csc1C(=O)OC (stereo not shown) [AT, Methyl 4-methyl-3-(2-(propylamino)propanamido)thiophene-2-carboxylate, reference compound]	63	subcutaneous infiltration duration (rats [1]): 120 min; motor block duration (rats [2]): 90 min; duration of action (anesthesia) under CFA-induced chronic inflammation (rats [3]): 30 min; anesthesia result in acute inflammation model through plantar incision (rats [4]): underperformed; IC50 [5]: 71.2 ± 3.06 µM; LD50 [6]: 38.3 mg/kg; LD50 at 24 h [7]: 598 mg/kg; TI (SD rats): 125.83; face grooming frequency (rats [8]): significantly lowered
COC(=O)c1scc(C)c1NC(=O)C(C)N1CCNCC1 (stereo not shown) [AT-1, methyl 4-methyl-3-(2-(piperazin-1-yl)propanamido)thiophene-2-carboxylate]	80.8	subcutaneous infiltration duration (rats [1]): 240 min
COC(=O)c1scc(C)c1NC(=O)C(C)N1CCN(CC2CC2)CC1 (stereo not shown) [AT-14, Methyl 3-(2-(4-(cyclopropylmethyl)piperazin-1-yl)propanamido)-4-methylthiophene-2-carboxylate]	22	
COCCN1CCN(C(C)C(=O)Nc2c(C)csc2C(=O)OC)CC1 (stereo not shown) [AT-20, Methyl 3-(2-(4-(2-methoxyethyl)piperazin-1-yl)propanamido)-4-methylthiophene-2-carboxylate]	92	
CCN1CCN(C(C)C(=O)Nc2c(C)csc2C(=O)OC)CC1 (stereo not shown) [AT-12, Methyl 3-(2-(4-ethylpiperazin-1-yl)propanamido)-4-methylthiophene-2-carboxylate]	1.2	
COC(=O)c1scc(C)c1NC(=O)C(C)NCCN1CCOCC1 (stereo not shown) [AT-26, Methyl 4-methyl-3-(2-((2-morpholinoethyl)amino)propanamido)thiophene-2-carboxylate]	72.4	
CCN(CCO)C(C)C(=O)Nc1c(C)csc1C(=O)OC (stereo not shown) [AT-24, Methyl 3-(2-(ethyl(2-hydroxyethyl)amino)propanamido)-4-methylthiophene-2-carboxylate]	27.6	
COC(=O)c1scc(C)c1NC(=O)C(C)N1CCN(C)CC1 (stereo not shown) [AT-11, Methyl 4-methyl-3-(2-(4-methylpiperazin-1-yl)propanamido)thiophene-2-carboxylate]	8	subcutaneous infiltration duration (rats [1]): 260 min
COC(=O)c1scc(C)c1NC(=O)C(C)N1CC(C)CC(C)C1 (stereo not shown) [AT-4, Methyl 3-(2-(3,5-dimethylpiperidin-1-yl)propanamido)-4-methylthiophene-2-carboxylate]	71.2	
COC(=O)c1scc(C)c1NC(=O)C(C)N(CCO)CCO (stereo not shown) [AT-25, Methyl 3-(2-(bis(2-hydroxyethyl)amino)propanamido)-4-methylthiophene-2-carboxylate]	12.1	
COC(=O)c1scc(C)c1NC(=O)C(C)N1CCN(C(C)C)CC1 (stereo not shown) [AT-13, Methyl 3-(2-(4-isopropylpiperazin-1-yl)propanamido)-4-methylthiophene-2-carboxylate]	23.2	subcutaneous infiltration duration (rats [1]): 275 min; motor block duration (rats [2]): 140 min; duration of effective sensory blockade (rats [2]): 145 min; anesthesia result in acute inflammation model through plantar incision (rats [4]): improved results
COC(=O)c1scc(C)c1NC(=O)C(C)N1CCN(c2ccccc2)CC1 (stereo not shown) [AT-18, Methyl 4-methyl-3-(2-(4-phenylpiperazin-1-yl)propanamido)thiophene-2-carboxylate]	57.8	
COC(=O)c1scc(C)c1NC(=O)C(C)N1CCS(=O)(=O)CC1 (stereo not shown) [AT-10, Methyl 3-(2-(1,1-dioxidothiomorpholino)propanamido)-4-methylthiophene-2-carboxylate]	0	
COC(=O)c1scc(C)c1NC(=O)CN1CCN(C(C)C)CC1 [AT-21, Methyl 3-(2-(4-isopropylpiperazin-1-yl)acetamido)-4-methylthiophene-2-carboxylate]	5.8	subcutaneous infiltration effect compared with AT (rats [1]): fewer effects than AT
CCCCOC(=O)c1scc(C)c1NC(=O)C(C)NCCC (stereo not shown) [AT-29, Butyl 4-methyl-3-(2-(propylamino)propanamido)thiophene-2-carboxylate]	35	
CCC(C(=O)Nc1c(C)csc1C(=O)OC)N1CCN(C(C)C)CC1 (stereo not shown) [AT-22, Methyl 3-(2-(4-isopropylpiperazin-1-yl)butanamido)-4-methylthiophene-2-carboxylate]	21.4	subcutaneous infiltration duration (rats [1]): 260 min; motor block duration (rats [2]): 240 min; duration of effective sensory blockade (rats [2]): 220 min
COC(=O)c1scc(C)c1NC(=O)C(C)N1CCSCC1 (stereo not shown) [AT-9, Methyl 4-methyl-3-(2-thiomorpholinopropanamido)thiophene-2-carboxylate]	48.6	
COC(=O)c1scc(C)c1NC(=O)C(C)N1CCN(CCO)CC1 (stereo not shown) [AT-19, Methyl 3-(2-(4-(2-hydroxyethyl)piperazin-1-yl)propanamido)-4-methylthiophene-2-carboxylate]	92	
COC(=O)c1scc(C)c1NC(=O)C(C)N1C(C)COCC1C (stereo not shown) [AT-7, Methyl 3-(2-(3,5-dimethylmorpholino)propanamido)-4-methylthiophene-2-carboxylate]	24	
CCCNC(C)C(=O)Nc1c(C)csc1C(=O)OCCC (stereo not shown) [AT-28, Propyl 4-methyl-3-(2-(propylamino)propanamido)thiophene-2-carboxylate]	38	
COC(=O)c1scc(C)c1NC(=O)C(C)N1CCOCC1C (stereo not shown) [AT-6, Methyl 4-methyl-3-(2-(3-methylmorpholino)propanamido)thiophene-2-carboxylate]	28	
CCCN1CCN(C(C)C(=O)Nc2c(C)csc2C(=O)OC)CC1 (stereo not shown) [AT-16, Methyl 4-methyl-3-(2-(4-propylpiperazin-1-yl)propanamido)thiophene-2-carboxylate]	42.4	
COC(=O)c1scc(C)c1NC(=O)C(C)N1CCN(C(C)(C)C)CC1 (stereo not shown) [AT-15, Methyl 3-(2-(4-(tert-butyl)piperazin-1-yl)propanamido)-4-methylthiophene-2-carboxylate]	116.4	subcutaneous infiltration duration (rats [1]): 205 min; motor block duration (rats [2]): 210 min; duration of effective sensory blockade (rats [2]): 190 min
COCCN(CCOC)C(C)C(=O)Nc1c(C)csc1C(=O)OC (stereo not shown) [AT-23, Methyl 3-(2-(bis(2-methoxyethyl)amino)propanamido)-4-methylthiophene-2-carboxylate]	43.6	
CCCNC(C)C(=O)Nc1c(C)csc1C(=O)OCC (stereo not shown) [AT-27, Ethyl 4-methyl-3-(2-(propylamino)propanamido)thiophene-2-carboxylate]	0.6	
COC(=O)c1scc(C)c1NC(=O)C(C)N1CCN(C)C(C)C1 (stereo not shown) [AT-2, Methyl 3-(2-(3,4-dimethylpiperazin-1-yl)propanamido)-4-methylthiophene-2-carboxylate]	92	
CCCNC(C)C(=O)Nc1c(C)csc1C(=O)OCC(C)C (stereo not shown) [AT-30, Isobutyl 4-methyl-3-(2-(propylamino)propanamido)thiophene-2-carboxylate]	105.4	
COC(=O)c1scc(C)c1NC(=O)C(C)N1CC(C)OC(C)(C)C1 (stereo not shown) [AT-8, Methyl 4-methyl-3-(2-(2,2,6-trimethylmorpholino)propanamido)thiophene-2-carboxylate]	36.8	
COC(=O)c1scc(C)c1NC(=O)C(C)N1CCOCC1 (stereo not shown) [AT-5, Methyl 4-methyl-3-(2-morpholinopropanamido)thiophene-2-carboxylate]	18.4	
